{"source": "ChEMBL document CHEMBL1122517", "about": "“2-Phenylindoles. Relationship between structure, estrogen receptor affinity, and mammary tumor inhibiting activity in the rat” (1984)", "key": {"Rattus norvegicus [1]": {"organism": "Rattus norvegicus", "assay": "Percent progressive DMBA-induced mammary carcinoma tumors in rats at 2.8 mg dose", "type": "functional", "outline": "(§1)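 Female Sprague-Dawley rats, 50 days old, given a single 20 mg DMBA dose in 1 mL olive oil by gavage. Rats were palpated twice weekly from day 30, and those without tumors by day 70 were discarded. Rats were randomized once tumor area exceeded 140 mm². Drug dose was per kg in olive oil (1 mL/kg) sc, single dose Mon–Thu and double dose Fri. Tumor area (caliper, two perpendicular axes) and body weight were measured twice weekly.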"}, "Rattus norvegicus [2]": {"organism": "Rattus norvegicus", "assay": "Percent unchanged DMBA-induced mammary carcinoma tumors in rats at 2.8 mg dose", "type": "functional", "outline": "as §1"}, "Rattus norvegicus [3]": {"organism": "Rattus norvegicus", "assay": "Change in DMBA-induced mammary carcinoma tumor area in rats at 2.8 mg dose; -39-458", "type": "functional", "outline": "(§2)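 Female Sprague-Dawley rats got one 20 mg DMBA dose by gavage at 50 days old and were palpated twice weekly from day 30. Rats were randomized once tumor area exceeded 140 mm². Dose (per kg) was given sc in olive oil, once daily Monday to Thursday and doubled on Friday. Tumor area was taken from caliper measurements of two perpendicular axes, twice weekly. Change per animal is given as median % and range.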"}, "Rattus norvegicus [4]": {"organism": "Rattus norvegicus", "assay": "Partial remission (%) of DMBA-induced mammary carcinoma tumors in rats at 2.8 mg dose", "type": "functional", "outline": "as §1"}, "Rattus norvegicus [5]": {"organism": "Rattus norvegicus", "assay": "Formation of new DMBA-induced mammary carcinoma tumors in rats at 2.8 mg dose", "type": "functional", "outline": "(§3)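 DMBA-induced tumors in Sprague-Dawley rats, entered when tumor area exceeded 140 mm². Dose per kg was given sc in olive oil, daily Monday to Thursday with a double dose Friday. Tumors were measured by calipers twice weekly. Tumor number was counted at the start of the test. Complete remission meant the tumor was no longer palpable. Partial remission meant reduction to ≤50% of initial size. New tumor appearance was recorded.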"}, "Rattus norvegicus [6]": {"organism": "Rattus norvegicus", "assay": "Number of DMBA-induced mammary carcinoma tumors in rats at 2.8 mg dose", "type": "functional", "outline": "as §3"}, "Rattus norvegicus [7]": {"organism": "Rattus norvegicus", "assay": "Change in body weight of DMBA-induced mammary carcinoma tumor bearing rats at 2.8 mg dose", "type": "functional", "outline": "(§4)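 DMBA-induced tumor-bearing Sprague-Dawley rats (20 mg DMBA by gavage at 50 days old), randomized when tumor area exceeded 140 mm². Dose per kg was given sc in olive oil, single dose daily Monday to Thursday, double dose Friday. Body weight was measured twice weekly. Read-out was % change in body weight.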"}, "[8]": {"target": "T1, Estrogen receptor (Mus musculus) (UniProt O08537+P19785)", "T1 sequence (O08537 whole entry, looked up)": "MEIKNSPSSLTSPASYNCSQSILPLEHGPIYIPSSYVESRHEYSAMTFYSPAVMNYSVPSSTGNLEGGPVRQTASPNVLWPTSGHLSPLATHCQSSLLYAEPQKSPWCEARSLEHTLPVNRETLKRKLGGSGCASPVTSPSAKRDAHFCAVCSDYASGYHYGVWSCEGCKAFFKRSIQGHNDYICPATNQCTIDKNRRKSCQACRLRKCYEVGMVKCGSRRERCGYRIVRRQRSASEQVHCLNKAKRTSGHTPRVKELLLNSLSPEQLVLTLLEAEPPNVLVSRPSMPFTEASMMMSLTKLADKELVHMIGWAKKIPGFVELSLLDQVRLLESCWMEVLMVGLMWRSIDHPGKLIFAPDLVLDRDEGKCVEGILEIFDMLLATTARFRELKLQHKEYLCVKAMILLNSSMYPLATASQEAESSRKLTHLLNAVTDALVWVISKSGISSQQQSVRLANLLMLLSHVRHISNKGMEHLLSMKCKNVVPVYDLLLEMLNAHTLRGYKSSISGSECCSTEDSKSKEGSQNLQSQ", "T1 sequence (P19785 whole entry, looked up)": "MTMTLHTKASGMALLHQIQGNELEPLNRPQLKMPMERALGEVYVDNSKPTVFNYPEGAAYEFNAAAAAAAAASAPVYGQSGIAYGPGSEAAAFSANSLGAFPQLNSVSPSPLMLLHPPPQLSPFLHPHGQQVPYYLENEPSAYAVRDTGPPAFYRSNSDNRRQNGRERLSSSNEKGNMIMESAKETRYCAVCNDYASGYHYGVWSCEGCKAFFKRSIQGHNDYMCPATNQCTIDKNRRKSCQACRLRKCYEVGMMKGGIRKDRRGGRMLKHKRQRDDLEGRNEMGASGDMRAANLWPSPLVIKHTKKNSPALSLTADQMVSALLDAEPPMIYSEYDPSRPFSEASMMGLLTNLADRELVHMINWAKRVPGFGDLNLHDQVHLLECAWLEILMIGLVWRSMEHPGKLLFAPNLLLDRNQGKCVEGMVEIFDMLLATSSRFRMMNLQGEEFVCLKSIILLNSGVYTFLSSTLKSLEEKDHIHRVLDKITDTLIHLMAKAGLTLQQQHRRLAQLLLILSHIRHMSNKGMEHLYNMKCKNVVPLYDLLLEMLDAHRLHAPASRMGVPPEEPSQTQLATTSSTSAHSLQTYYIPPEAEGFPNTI", "assay": "Anti-uterotrophic activity in mice as uterus dry weight (mg)/body weight (g) *100 at 1 ug dose", "type": "functional, tissue-based", "outline": "(§5)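 Immature female NMRI mice, 19 days old, groups of 10, given sc injections on 3 consecutive days. Each injection held 0.4 μg estrone plus the indole dose per animal, in olive oil (50 μL). Killed 24 h after the last injection. Uteri were fixed in Bouin solution, washed, and dried 24 h at 100 °C. Read-out was uterine dry weight (mg)/body weight (g) × 100, mean ± SD.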"}, "Rattus norvegicus [9]": {"organism": "Rattus norvegicus", "assay": "Change in DMBA-induced mammary carcinoma tumor area in rats at 1.8 mg dose; -75-656", "type": "functional", "outline": "as §2"}, "[10]": {"target": "T1, Estrogen receptor (Mus musculus)", "assay": "Anti-uterotrophic activity in mice as uterus dry weight (mg)/body weight (g) *100 at 125 ug dose", "type": "functional, tissue-based", "outline": "as §5"}, "[11]": {"target": "T1, Estrogen receptor (Mus musculus)", "assay": "Anti-uterotrophic activity in mice as uterus dry weight (mg)/body weight (g) *100 at 5 ug dose", "type": "functional, tissue-based", "outline": "as §5"}, "[12]": {"target": "T1, Estrogen receptor (Mus musculus)", "assay": "Uterotrophic activity in mice as uterus dry weight (mg)/body weight (g) *100 at 1 ug dose", "type": "functional, tissue-based", "outline": "(§6)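 Immature 19-day-old female NMRI mice, groups of 10. Compound dose per animal in olive oil (50 µL) sc on 3 consecutive days. Mice were killed 24 h after the last injection. Uteri were Bouin-fixed 20 h, cleaned, washed with alcoholic LiCl, and dried at 100 °C for 24 h. Effect = uterine dry weight (mg)/body weight (g) ×100; mean ± SD.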"}, "[13]": {"target": "T1, Estrogen receptor (Mus musculus)", "assay": "Uterotrophic activity in mice as uterus dry weight (mg)/body weight (g) *100 at 125 ug dose", "type": "functional, tissue-based", "outline": "as §6"}, "[14]": {"target": "T1, Estrogen receptor (Mus musculus)", "assay": "Uterotrophic activity in mice as uterus dry weight (mg)/body weight (g) *100 at 25 ug dose", "type": "functional, tissue-based", "outline": "as §6"}, "Rattus norvegicus [15]": {"organism": "Rattus norvegicus", "assay": "Change in body weight of DMBA-induced mammary carcinoma tumor bearing rats at 1.8 mg dose", "type": "functional", "outline": "as §4"}, "Rattus norvegicus [16]": {"organism": "Rattus norvegicus", "assay": "Formation of new DMBA-induced mammary carcinoma tumors in rats at 1.8 mg dose", "type": "functional", "outline": "as §3"}, "Rattus norvegicus [17]": {"organism": "Rattus norvegicus", "assay": "Partial remission (%) of DMBA-induced mammary carcinoma tumors in rats at 1.8 mg dose", "type": "functional", "outline": "as §3"}, "Rattus norvegicus [18]": {"organism": "Rattus norvegicus", "assay": "Percent unchanged DMBA-induced mammary carcinoma tumors in rats at 1.8 mg dose", "type": "functional", "outline": "as §1"}, "[19]": {"target": "T1, Estrogen receptor (Mus musculus)", "assay": "Percentage inhibition of uterotrophic activity at 25 ug dose", "type": "functional", "outline": "(§7)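 Antiuterotrophic test in immature 19-day-old female NMRI mice (n=10), dosed sc on 3 consecutive days with 0.4 µg estrone per animal per day plus compound in olive oil. Uterine dry weight/body weight ×100 was read 24 h after the last dose. Inhibition % = 100 − [(E_S,T − E_V)/(E_S − E_V)]×100.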"}, "Rattus norvegicus [20]": {"organism": "Rattus norvegicus", "assay": "Percent progressive DMBA-induced mammary carcinoma tumors in rats at 1.8 mg dose", "type": "functional", "outline": "as §1"}, "[21]": {"target": "T1, Estrogen receptor (Mus musculus)", "assay": "Anti-uterotrophic activity in mice as uterus dry weight (mg)/body weight (g) *100 at 25 ug dose", "type": "functional, tissue-based", "outline": "as §5"}, "[22]": {"target": "T1, Estrogen receptor (Mus musculus)", "assay": "Percentage inhibition of uterotrophic activity at 125 ug dose", "type": "functional", "outline": "as §7"}, "[23]": {"target": "T1, Estrogen receptor (Mus musculus)", "assay": "Uterotrophic activity in mice as uterus dry weight (mg)/body weight (g) *100 at 5 ug dose", "type": "functional, tissue-based", "outline": "as §6"}, "Rattus norvegicus [24]": {"organism": "Rattus norvegicus", "assay": "Number of DMBA-induced mammary carcinoma tumors in rats at 1.8 mg dose", "type": "functional", "outline": "as §3"}}, "note": "Several values for one entry are separate records, joined by “and”; a condition that tells them apart may be missing. Equal entries are not always repeated."}
{"smiles": "CC/C(=C(\\c1ccccc1)c1ccc(OCCN(C)C)cc1)c1ccccc1.O=C(O)CC(O)(CC(=O)O)C(=O)O", "note": "[TAMOXIFEN CITRATE]", "values": [{"measurement": "Progressed tumors", "setting": "Rattus norvegicus [1]", "value": 53}, {"measurement": "Static remission", "setting": "Rattus norvegicus [2]", "value": 27, "unit": "%"}, {"measurement": "Change of tumor area", "setting": "Rattus norvegicus [3]", "value": -39, "unit": "%"}, {"measurement": "Partial remission", "setting": "Rattus norvegicus [4]", "value": 7, "unit": "%"}, {"measurement": "New tumors", "setting": "Rattus norvegicus [5]", "value": 26}, {"measurement": "No. of tumors", "setting": "Rattus norvegicus [6]", "value": 34}, {"measurement": "Change of body weight", "setting": "Rattus norvegicus [7]", "value": 0}]}
{"smiles": "CCn1c(-c2ccc(OC(C)=O)cc2)c(C)c2cc(OC(C)=O)ccc21", "note": "[ZINDOXIFENE]", "values": [{"measurement": "Anti-uterotrophic effect", "setting": "[8]", "value": "38.5 and 51.1"}, {"measurement": "Change of tumor area", "setting": "Rattus norvegicus [9]", "value": -75, "unit": "%"}, {"measurement": "Anti-uterotrophic effect", "setting": "[10]", "value": "37.8 and 33"}, {"measurement": "Anti-uterotrophic effect", "setting": "[11]", "value": "46.3 and 50.4"}, {"measurement": "Uterotrophic effect", "setting": "[12]", "value": 16.4}, {"measurement": "Uterotrophic effect", "setting": "[13]", "value": "19.5 and 30.5"}, {"measurement": "Uterotrophic effect", "setting": "[14]", "value": "17.9 and 21"}, {"measurement": "Change of body weight", "setting": "Rattus norvegicus [15]", "value": 1, "unit": "%"}, {"measurement": "New tumors", "setting": "Rattus norvegicus [16]", "value": 25}, {"measurement": "Partial remission", "setting": "Rattus norvegicus [17]", "value": 12, "unit": "%"}, {"measurement": "Static tumors", "setting": "Rattus norvegicus [18]", "value": 14, "unit": "%"}, {"measurement": "inhibition", "setting": "[19]", "value": 45, "unit": "%"}, {"measurement": "Progressed tumors", "setting": "Rattus norvegicus [20]", "value": 55, "unit": "%"}, {"measurement": "Anti-uterotrophic effect", "setting": "[21]", "value": "53.5 and 33.5"}, {"measurement": "inhibition", "setting": "[22]", "value": "25% and 46%"}, {"measurement": "Uterotrophic effect", "setting": "[23]", "value": "14.1 and 19.6"}, {"measurement": "No. of tumors", "setting": "Rattus norvegicus [24]", "value": 33}]}
